# Published values pooled from the literature.
# Compare with care: the assays were run in different laboratories.
SMILES,target or system,assay,test system,setting,endpoint,result
Cc1ncc2n1-c1ccc(Cl)cc1C(c1ccccc1F)=NC2,,metabolic stability,"human, hepatocytes","1 µM, 4 h",compound remaining,26%
COc1cc([C@@H]2c3cc4c(cc3[C@H](O)[C@H]3COC(=O)[C@H]23)OCO4)cc(OC)c1OC,L6,"cell growth or viability, resazurin",,72 h,IC50,0.169 µM
O=c1ccc2cc(O)c(OCCCCCn3ccnc3)cc2o1,HepG2.2.15,"cell growth or viability, MTT",,9 days,CC50,140 µM
COc1cc([C@@H]2c3cc4c(cc3[C@H](O)[C@H]3COC(=O)[C@H]23)OCO4)cc(OC)c1OC,L6,"cell growth or viability, resazurin",,70 h,IC50,0.05 µM
Cc1ncc2n1-c1ccc(Cl)cc1C(c1ccccc1F)=NC2,,metabolic stability,"human, liver microsomes","1 µM, 30 min",compound remaining,< 7%
CCOC(=O)c1ncn2c1[C@H](C)N=C(c1ccccc1F)c1cc(C3CC3)ccc1-2,,metabolic stability,"human, liver microsomes",20 min,compound remaining,< 5%
Cc1nc(C(=O)N2CCC[C@H]2C(=O)N[C@@H](CCC2CCCCC2)C(=O)N[C@@H](CC(C)C)C(=O)NC(C)(C)C(=O)N[C@@H](CC(C)C)C(=O)N(C)[C@@H](CC(C)C)C(=O)NC(C)(C)C(=O)NC(C)(C)C(=O)NCCC(=O)NC2(CN(C)C)CCC2)co1,L6,"cell growth or viability, resazurin",,68 h,IC50,> 8.45 µM
N=c1c2c(-c3ccccc3)c(-c3ccccc3)n(Cc3ccccc3)c2ncn1[C@H]1CC[C@H](O)CC1,,metabolic stability,"human, hepatocytes","1 µM, 4 h",compound remaining,86%
Cc1nccn1CCCCOc1cc2oc(=O)ccc2cc1O,HepG2.2.15,"cell growth or viability, MTT",,9 days,CC50,> 648 µM
C#Cc1ccc2c(c1)C(c1ccccc1F)=N[C@@H](C)c1c(C(=O)OCC(F)(F)F)ncn1-2,,metabolic stability,"human, liver microsomes",10 min,compound remaining,< 5%
